Drawing on ChEMBL document CHEMBL1208735, “6-(4'-Aryloxy-phenyl)vinyl-1,2,4-trioxanes: a new series of orally active peroxides effective against multidrug-resistant Plasmodium yoelii in Swiss mice” (2010), this text covers Activity for 13 compounds.

The subject of assay [1] is Plasmodium yoelii nigeriensis. Briefly: Antimalarial activity against multi drug-resistant Plasmodium yoelii nigeriensis infected in Swiss mice (Mus musculus) assessed as protection of patent infection at 96 mg/kg, perorally daily for 4 days measured after 28 days. It is filed as functional, organism-based. Also noted: dose 96 mg/kg. The method, boiled down: (§1)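 Colony-bred Swiss mice (25 ± 1 g) inoculated day 0 with 1×10^6 parasitized RBC of P. yoelii nigeriensis (resistant to chloroquine, mefloquine, halofantrine). Five mice per dose. Oral dosing in groundnut oil, 0.1 ml per dose, days 0–3, given as two divided doses daily. Thin blood smears read through day 28. Mice without patent infection by day 28 scored cured, expressed as cured/treated.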

Assay [2] has as its system Plasmodium yoelii nigeriensis. Kind of assay: Antimalarial activity against multi drug-resistant Plasmodium yoelii nigeriensis infected in Swiss mice (Mus musculus) assessed as suppression of parasitaemia level at 96 mg/kg, perorally daily for 4 days. The assay is classed as functional. Conditions: route oral. The method, boiled down: (§2)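 Swiss mice (25 ± 1 g) infected day 0 with 1×10^6 parasitized RBC of multidrug-resistant P. yoelii nigeriensis. Groups of five dosed orally in groundnut oil (0.1 ml per dose), days 0–3, two divided doses daily. Parasitaemia read from thin blood smears on day 4 as % suppression. 100% means no parasites seen in 50 oil-immersion fields. β-Arteether was the positive control.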

Assay [3] concerns Plasmodium yoelii nigeriensis. Kind of assay: Antimalarial activity against multi drug-resistant Plasmodium yoelii nigeriensis infected in Swiss mice (Mus musculus) assessed as suppression of parasitaemia level at 48 mg/kg, perorally daily for 4 days. The settings on record: route oral. It is filed as functional. In a few lines:
as §2

Assay [4] has as its system Plasmodium yoelii nigeriensis. Kind of assay: Antimalarial activity against multi drug-resistant Plasmodium yoelii nigeriensis infected in Swiss mice (Mus musculus) assessed as protection of patent infection at 24 mg/kg, perorally daily for 4 days measured after 28 days. The assay is classed as functional, organism-based. Also noted: dose 24 mg/kg. The method, boiled down:
as §1

Assay [5] has as its system Plasmodium yoelii nigeriensis. Kind of assay: Antimalarial activity against multi drug-resistant Plasmodium yoelii nigeriensis infected in Swiss mice (Mus musculus) assessed as suppression of parasitaemia level at 24 mg/kg, perorally daily for 4 days. Conditions: route oral. It is filed as functional. The method, boiled down:
as §2

Assay [6] has as its system Plasmodium yoelii nigeriensis. Briefly: Antimalarial activity against multi drug-resistant Plasmodium yoelii nigeriensis infected in Swiss mice (Mus musculus) assessed as protection of patent infection at 48 mg/kg, perorally daily for 4 days measured after 28 days. The assay is classed as functional, organism-based. Also noted: dose 48 mg/kg. The method, boiled down:
as §1

The source made the active and inactive calls. No cut-off for these calls is given here.

As to `C=C(c1ccc(Oc2ccc(-c3ccccc3)cc2)cc1)C1COC2(CCCCC2)OO1` (stereo unspecified), the outcome in assay [1] was inactive. Further, the Activity in assay [2] came to 84.39%.
In the case of `C=C(c1ccc(Oc2cccc3ccccc23)cc1)C1COC2(CCCC2)OO1` (stereo unspecified), the Activity in assay [3], in assay [2] and in assay [5] was 100% each time. Besides, the outcome in assay [1] and in assay [6] was Active. Further, the outcome in assay [4] was inactive.
On to `C=C(c1ccc(Oc2ccccc2)cc1)C1COC2(OO1)C1CC3CC(C1)CC2C3` (stereo unspecified), for which, in assay [2], the Activity came to 100%.
The same measure, in the same setting: the value for `C=C(c1ccc(Oc2ccccc2)cc1)C1COC2(CCCC2)OO1` (stereo unspecified) was 100%.
With `CCO[C@H]1O[C@@H]2O[C@@]3(C)CC[C@H]4[C@H](C)CC[C@@H]([C@H]1C)[C@@]24OO3` [ARTEMOTIL], the Activity in assay [3] and in assay [5] was 100% throughout. The result in assay [6] was Active.
For the compound `C=C(c1ccc(Oc2cccc3ccccc23)cc1)C1COC2(CCCCC2)OO1` (stereo unspecified), the outcome in assay [1] was inactive. Also, in assay [2], the Activity is recorded as 92.81%.
As for `C=C(c1ccc(Oc2ccc(-c3ccccc3)cc2)cc1)C1COC2(OO1)C1CC3CC(C1)CC2C3` (stereo unspecified), the Activity in assay [2] was 100%.
In the case of `C=C(c1ccc(Oc2cccc3ccccc23)cc1)C1COC2(OO1)C1CC3CC(C1)CC2C3` (stereo unspecified), the outcome in assay [1] was inactive. For the same compound, the Activity in assay [2] was 93.15%.
Regarding `C=C(c1ccc(Oc2ccc3ccccc3c2)cc1)C1COC2(CCCC2)OO1` (stereo unspecified), the Activity in assay [3], in assay [2] and in assay [5] was 100% each time. Also, the outcome in assay [1] and in assay [6] was Active. In addition, in assay [4], the result was inactive.
`C=C(c1ccc(Oc2ccccc2)cc1)C1COC2(CCCCC2)OO1` (stereo unspecified): the Activity in assay [2] came out at 100%.
For `C=C(c1ccc(Oc2ccc3ccccc3c2)cc1)C1COC2(OO1)C1CC3CC(C1)CC2C3` (stereo unspecified), in assay [2], the Activity is listed as 100%.
On to `C=C(c1ccc(Oc2ccc(-c3ccccc3)cc2)cc1)C1COC2(CCCC2)OO1` (stereo unspecified), for which the Activity in assay [3] and in assay [2] was 100% each time. In addition, the outcome in assay [1] was Active. Further, the result in assay [6] was inactive.
Turning to `C=C(c1ccc(Oc2ccc3ccccc3c2)cc1)C1COC2(CCCCC2)OO1` (stereo unspecified), in assay [2], the Activity is listed as 100%.
